Screening data deposited in PubChem BioAssay by several laboratories.
A selection: hits, their analogues and other compounds. The true share with any hit is near 1.9%.
N-glyco inh: N-linked glycosylation inhibition. D54 ERlucT glycosylation luciferase reporter, 24 h; percent of 100 nM tunicamycin response. reporter increase, % at 12.5 µM. 0.23% of 360,000 active. AID 588692;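 active = mean luciferase reporter signal, scaled so untreated is 0 and the glycosylation-blocking control 100, at or above a set limit in every replicate; inconclusive = mean reaches the limit but not every replicate does; inactive = mean below the limit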;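 note: luciferase carries N-glycosylation sites so blocking glycosylation raises the light; 0% = median of neutral control wells and 100% = median of 100 nM tunicamycin wells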
MsrA inh: inhibitors of bovine MsrA; purified bovine MsrA, absorbance read-out; 0.75% of 360,000 active; inhibition, % at 15.5 µM; in the data active = inhibition above about 4.5%;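 note: 0% = vehicle wells with enzyme and 100% = reference inhibitor wells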
aDG glyco up: increases alpha dystroglycan glycosylation | Pro5-aDG cells, alpha-DG glycosylation AlphaScreen (IIH6); 0% Pro5, 100% B10-LARGE cell signal | activation, % at 10 µM | 0.22% of 360,000 active | AID 624168;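 active = activation of at least 8% versus controls, or a plate z-score of at least 8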;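 note: Pro5 are CHO cells carrying HIG-tagged alpha-DG that lacks glycosylation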
UCH37 inh: blocks the human deubiquitinase UCH37; Q9Y5K5; purified proteasome/UCH37, Ub-AMC cleavage fluorescence; inhibition, % (concentration not given with the values); 0.33% of 330,000 active; AID 588478;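 active = mean inhibition over replicate wells above about 20%, limit read from the data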;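 note: 0% = compound-free wells with enzyme and 100% = wells lacking proteasome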
Target sequence (Q9Y5K5 whole entry, looked up): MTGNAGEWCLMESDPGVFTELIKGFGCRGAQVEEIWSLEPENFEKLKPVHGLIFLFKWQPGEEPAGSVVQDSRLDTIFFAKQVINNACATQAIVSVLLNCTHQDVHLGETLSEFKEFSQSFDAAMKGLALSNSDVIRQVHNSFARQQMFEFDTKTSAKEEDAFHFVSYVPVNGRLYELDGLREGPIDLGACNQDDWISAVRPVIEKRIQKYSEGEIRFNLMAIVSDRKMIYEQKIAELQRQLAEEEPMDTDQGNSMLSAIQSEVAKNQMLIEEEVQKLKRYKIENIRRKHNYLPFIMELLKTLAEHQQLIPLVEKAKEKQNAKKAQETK
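Test system – human UCH37 enzyme supplied as purified proteasome complex · Incubation – 30 min preincubation with enzyme, 25 min cleavage at room temperature · Detection – AMC fluorescence from Ub-AMC cleavage, excitation 355 nm, emission 460 nm · Benchmarks – no-proteasome wells (full inhibition) and compound-free wells (no inhibition)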
Vif inh: HIV Vif inhibition | HEK293T cells, Vif self-association by quenched fluorescence, imaging, 24 h | inhibition, % at 7.49 µM | 0.35% of 340,000 active; in the data active = inhibition above about 50%, passing the limit was not always enough; inconclusive = no clear call, values can overlap the other calls; inactive = below about 31%
MsrA act: activators of bovine methionine sulfoxide reductase A. 0.3% of 360,000 active. AID 602163. activation, % at 10.6 µM. purified bovine MsrA, absorbance read-out; in the data active = activation above about 7.5%;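 note: 0% = vehicle and 100% = reference activator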
* = called active by the depositor; i = inactive; ? = inconclusive; . = no result shown.

SMILES	N-glyco inh	MsrA inh	aDG glyco up	UCH37 inh	Vif inh	MsrA act
Nc1ccc(NC(=O)c2ccc(C(=O)Nc3ccc(N)cc3)cc2)cc1	2.8	0.9	0.0	.	1.7	-2.0
O=C1/C(=C/c2ccc(N3CCCC3)cc2)NC(=S)N1C1CC1	0.8	2.0	0.4	0.8	54.4*	-1.2
CCCN(C(=O)Cc1nc(N)n[nH]1)C1(C(=O)Nc2ccccc2C)CCCCC1	1.5	0.6	0.0	24.6*	9.5	-5.5
Cc1ccc(-c2nn3c(C)nnc3c3ccccc23)cc1S(=O)(=O)NCc1ccccc1	6.6	-1.2	0.1	-6.3	87.0*	-1.0
CC1(C)CC(=O)C2=C(C1)Nc1ccccc1NC2c1ccc(F)cc1 (stereo unspecified)	2.1	2.7	0.0	.	-2.2	-6.2
CCC(C)C(=O)Nn1c(C2CC2)nc2cc(OC)c(OC)cc2c1=O (stereo unspecified)	1.3	0.7	-0.1	1.0	125.2*	-4.1
CCc1ccc(-c2cc(C(=O)NN=Cc3c[nH]c4ccccc34)[nH]n2)cc1	.	.	.	-19.2	.	.
Cc1ccc(C)c(S(=O)(=O)Nc2ccc3cn[nH]c3c2)c1	0.9	1.9	0.1	0.1	-5.1	-7.4
Cc1onc(-c2ccccc2Cl)c1C(=O)Nc1ccc(S(=O)(=O)Nc2nccs2)cc1	2.6	1.3	-0.2	30.0*	-1.3	-2.6
CCOC(=O)N1CCN(S(=O)(=O)c2cc(-c3nn4c(C)nnc4c4ccccc34)ccc2C)CC1	3.3	0.0	-0.2	1.1	5.7	-5.7
Cc1cc(C)n(CC(=O)NN=Cc2ccccn2)n1	.	.	.	0.7	.	.
O=C(CCN1CCOCC1)N1CCc2c([nH]c3ccccc23)C1c1cccc(Cl)c1 (stereo unspecified)	-2.1	-0.7	0.0	23.1*	-13.5	1.6
O=C1CCC/C(=N/NC(=O)c2ccc(NS(=O)(=O)c3cccs3)cc2)C1	-0.4	0.3	0.2	.	51.7*	-14.2
CC(C)N1CCc2c(sc(NC(=O)c3cc4cc([N+](=O)[O-])ccc4s3)c2C(N)=O)C1	-17.0	-0.2	4.3	6.3	79.7*	-3.1
COc1cc(S(=O)(=O)NCc2ccncc2)c(OC)cc1C	0.2	-0.8	0.3	0.3	51.0*	-1.6
O=C(Nc1cccc(C(=O)O)c1)/C(=C\c1ccc(F)cc1)NC(=O)c1ccco1	4.2	1.4	-0.1	5.3	64.5*	-2.8
O=C(CNC(=O)/C(=C\c1ccc(F)cc1)NC(=O)c1ccccc1)OCc1ccccc1	-4.2	0.7	0.2	27.5*	-30.6	2.1
Cc1ccccc1S(=O)(=O)NC(=O)C1(C)CCN1C(=O)CCc1cccs1 (stereo unspecified)	-0.5	-0.6	0.2	.	67.7*	-7.0
CNC(=S)N=CNOCc1c(Cl)cccc1Cl	.	.	.	2.6	.	.
O=C(CCN1C(=O)/C(=C\c2ccccc2)SC1=S)Nc1ccc(C(=O)O)cc1	-1.2	1.7	0.0	7.4	4.4	-0.9
Cc1cccc(C=NNc2nncc3ccccc23)c1	.	.	.	6.3	.	.
O=C(CCN1C(=O)S/C(=C\c2cccs2)C1=O)Nc1nccs1	-0.8	1.4	0.1	5.1	-3.0	-0.2
O=C(Nc1ncccc1O)c1ccc(S(=O)(=O)Nc2ccccc2)cc1	128.8*	0.4	-0.5	0.9	0.8	-3.4
Cc1c(Cl)cccc1-c1ccc(C=Nn2cnnc2)o1	.	.	.	-3.1	.	.
O=[N+]([O-])c1ccc(N2CCN(S(=O)(=O)c3ccc(Cl)cc3)CC2)cc1NCC1CCCO1 (stereo unspecified)	-0.1	-0.5	0.4	4.8	57.4*	-5.4
SMILES	N-glyco inh	MsrA inh	aDG glyco up	UCH37 inh	Vif inh	MsrA act
COc1ccccc1NN=C(C#N)C(=N)N1CCOCC1	.	.	.	12.9	.	.
COc1cccc(OC)c1C(=O)Nn1c(C2CCC2)nc2ccccc2c1=O	1.3	-1.3	0.3	0.8	31.9	9.4*
CCCOc1ccc(-c2c(C(=O)NN=Cc3ccccc3OCC)nnn2-c2nonc2N)cc1	.	.	.	0.3	.	.
Cc1ccc(C2=NOC(C)(c3nnc(-c4ccncc4)o3)C2)cc1 (stereo unspecified)	0.7	-0.9	0.1	0.1	135.0*	-0.4
O=[N+]([O-])c1ccccc1S(=O)(=O)Oc1ccccc1C=Nn1cnnc1	.	.	.	3.4	.	.
CCOC(=O)C1CCN(c2c(N3CCN(Cc4ccccc4)CC3)c(=O)c2=O)CC1	28.2*	2.5	-0.2	2.8	9.1	-5.8
Cc1cc2nc(-c3ccc(SCc4ccccc4C#N)nc3)[nH]c2cc1C	-1.6	0.9	1.5	-27.5	-13.7	-2.6
CCOC(=O)c1c(NC(=O)c2cc3n(n2)C(C(F)(F)F)CC(c2cccs2)N3)sc(C)c1C (stereo unspecified)	97.9*	0.0	0.2	.	-0.4	-4.5
O=C(C=Cc1ccccc1Cl)c1ccccc1	10.3	0.6	0.6	6.4	3.7	-1.4
COc1ccc(CNC(=O)c2cc(-c3ccco3)on2)cc1	1.3	0.9	0.1	-0.4	6.9	21.9*
CCOC(=O)C1(Cc2cccc(OC)c2)CCN(CCO)CC1	-1.4	2.0	-0.1	0.9	66.3*	-2.6
CCc1ccc(C=NNC(=O)c2nnn(-c3nonc3N)c2CN2CCc3ccccc32)cc1	.	.	.	2.2	.	.
COc1ccccc1NS(=O)(=O)c1ccc(NN=Cc2ccccc2OCC(=O)O)c([N+](=O)[O-])c1	.	.	.	14.0	.	.
CCOC(=O)CSc1nc2c(sc(=S)n2-c2ccc(CC)cc2)c(=O)[nH]1	-1.4	2.9	0.1	12.1	-10.5	-0.1
C=CCNC(=S)Nc1sc2c(c1C(=O)OCC)CC(C)(CC)OC2 (stereo unspecified)	3.0	4.6*	-0.5	2.1	-0.9	2.6
CCn1c(CNc2cccc(C(F)(F)F)c2)n[nH]c1=S	2.0	-0.3	0.1	31.8*	.	1.8
CC(C)N1CCc2c(sc(NC(=O)c3ccc4ccccc4c3)c2C(N)=O)C1	-4.4	-0.2	1.8	-18.7	i	-2.3
O=C(NN=Cc1ccco1)c1cc(-c2ccccc2)n[nH]1	.	.	.	4.0	.	.
CCOc1cc(C=NNc2nnc(C)n2N)ccc1O	.	.	.	5.8	.	.
NC(=S)NN=Cc1ccccc1OCc1cccc(Cl)c1	.	.	.	0.6	.	.
CCOc1ccc(S(=O)(=O)N(C(=O)c2ccco2)c2cc3sc(=O)oc3c3ccccc23)cc1	17.0	2.9	11.1*	4.9	-10.9	-0.5
O=C1Nc2ccccc2/C1=N/N=C/c1ccc(-c2ccc([N+](=O)[O-])cc2)o1	3.1	0.7	-0.6	.	53.7*	-0.2
CN1CCc2c(sc(NC(=O)c3ccc(S(=O)(=O)N4CCCCCC4)cc3)c2C(N)=O)C1	9.9	.	32.6*	.	i	-5.9
O=C(NN=Cc1ccc2c(c1)OCO2)c1ccccn1	.	.	.	9.0	.	.
CC[C@H](C)[C@H](NC(N)=O)C(=O)NCCc1ccc(OC)cc1	0.6	0.5	0.0	3.0	-3.4	-4.2
CCc1ccc(/C(C)=N\Nc2ccc([N+](=O)[O-])cc2)cc1	-0.8	0.7	-0.1	.	60.3*	-2.8
